Experimental data collected from several papers.
Protocols differ between the studies behind these lines.
Target: Glucocorticoid receptor (NR3C1, Homo sapiens, UniProt P04150)
Sequence (P04150 1-777, as in one of the studies): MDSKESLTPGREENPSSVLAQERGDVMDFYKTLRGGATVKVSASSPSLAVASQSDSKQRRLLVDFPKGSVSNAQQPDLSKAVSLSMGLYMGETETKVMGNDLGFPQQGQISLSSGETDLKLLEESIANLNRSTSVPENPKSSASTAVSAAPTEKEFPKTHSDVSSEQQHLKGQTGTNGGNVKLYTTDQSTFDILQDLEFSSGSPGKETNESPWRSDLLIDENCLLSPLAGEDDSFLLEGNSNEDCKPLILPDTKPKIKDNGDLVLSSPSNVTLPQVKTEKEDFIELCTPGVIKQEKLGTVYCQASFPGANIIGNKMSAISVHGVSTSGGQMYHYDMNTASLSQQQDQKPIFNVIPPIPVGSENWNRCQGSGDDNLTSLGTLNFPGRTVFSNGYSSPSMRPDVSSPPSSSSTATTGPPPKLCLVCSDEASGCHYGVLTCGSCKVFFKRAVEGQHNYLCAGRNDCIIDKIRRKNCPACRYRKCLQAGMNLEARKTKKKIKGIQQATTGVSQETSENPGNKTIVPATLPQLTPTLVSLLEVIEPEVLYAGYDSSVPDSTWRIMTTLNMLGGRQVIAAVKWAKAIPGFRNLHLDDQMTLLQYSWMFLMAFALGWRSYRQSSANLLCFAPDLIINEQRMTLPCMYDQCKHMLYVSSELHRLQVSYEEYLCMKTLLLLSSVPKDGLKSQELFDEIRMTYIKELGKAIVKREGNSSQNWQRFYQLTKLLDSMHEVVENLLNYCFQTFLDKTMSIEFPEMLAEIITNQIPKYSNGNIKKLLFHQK

Structure (SMILES) | read-out | technique | tested at | endpoint | value
O=C(Nc1cccnn1)N1CCN([C@@H]2CCOc3cc(C(F)(F)F)ccc32)CC1 | cell-free assay |  | 20 µM | inhibition | 4%
COCc1c(-c2cc3cc(C)cc(OC)c3s2)c2c(N)ncnn2c1CN1CCNC(=O)C1 | ligand displacement | radioligand | 10 µM | inhibition | -1%
C[C@H](C(=O)N[C@H]1COc2ccccc2[C@@H]1S(C)(=O)=O)c1ccc(F)cc1 | cell-free assay |  | 10 µM | inhibition | 14%
Nc1ncc(-c2nc(N3CCOCC3)nc(N3CCOCC3)n2)c(C(F)F)n1 | cell-free assay | radioligand | 10 µM | remaining signal | 105%
CN(CCN1CCC(OC(=O)Nc2ccccc2-c2ccccc2)CC1)C(=O)c1ccc(CN2CCC(C(N)=O)CC2)cc1 | ligand displacement | radioligand | 1 µM | inhibition | -8%
CC(C)N1CCC[C@H]1CNC(=O)c1cn(C2CCCC2)c(=O)c2c1c1ccccc1n2C | ligand displacement | radioligand | 10 µM | inhibition | 1%
Clc1ccc2c(C3CCN(CCc4c[nH]c5ccccc45)CC3)c[nH]c2c1 | ligand displacement | radioligand | 10 µM | inhibition | 7%
c1ccc(C(NCCNC(c2ccccc2)c2ccccc2)c2ccccc2)cc1 | cell-free assay |  | 10 µM | inhibition | 6%
